In ChEMBL document CHEMBL4311968, “New oxadiazoles with selective-COX-2 and EGFR dual inhibitory activity: Design, synthesis, cytotoxicity evaluation and in silico studies” (Eur J Med Chem, 2019):

How the values were obtained:
[1] = biological target: T1, Prostaglandin G/H synthase 1 (Ovis aries, UniProt P05979); test: Inhibition of ovine COX-1 by EIA method
T1 sequence (P05979 whole entry): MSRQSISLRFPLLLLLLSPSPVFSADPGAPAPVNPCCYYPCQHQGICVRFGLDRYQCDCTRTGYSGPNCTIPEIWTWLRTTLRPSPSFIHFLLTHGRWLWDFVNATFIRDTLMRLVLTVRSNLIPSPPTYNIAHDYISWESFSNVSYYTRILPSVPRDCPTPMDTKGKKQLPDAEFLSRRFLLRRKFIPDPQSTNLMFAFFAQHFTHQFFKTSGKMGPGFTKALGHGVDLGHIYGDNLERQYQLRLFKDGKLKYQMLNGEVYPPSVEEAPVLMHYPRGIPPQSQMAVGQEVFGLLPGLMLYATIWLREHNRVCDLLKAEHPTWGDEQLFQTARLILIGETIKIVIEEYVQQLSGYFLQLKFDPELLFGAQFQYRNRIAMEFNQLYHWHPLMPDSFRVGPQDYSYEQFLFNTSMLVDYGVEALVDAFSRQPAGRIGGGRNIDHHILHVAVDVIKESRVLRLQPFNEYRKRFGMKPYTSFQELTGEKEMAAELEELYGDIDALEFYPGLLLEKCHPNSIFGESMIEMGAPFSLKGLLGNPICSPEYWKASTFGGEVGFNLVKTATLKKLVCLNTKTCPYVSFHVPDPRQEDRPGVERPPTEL

UO-31 = test: Antiproliferative against human UO31 cells incubated for 24 hrs by MTT assay; assay type: functional, cell-based; conditions: UO-31, 24 h
Procedure, shortened: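 UO-31 cells from ATCC, grown in DMEM with 10% FBS, 10 ug/mL insulin and 1% penicillin-streptomycin. Seeded at 1.2–1.8 × 10,000 cells/well with test compound for 24 h. MTT read-out: crystals dissolved in acidified isopropanol, absorbance at 570 nm.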

[2] = biological target: Epidermal growth factor receptor (Homo sapiens, UniProt P00533); test: Inhibition of recombinant human GST-tagged EGFR catalytic domain (668 to 1210 residues) expressed in baculovirus expression system using TK-biotin peptide as substrate measured after 10 mins by HTRF assay
Sequence of Epidermal growth factor receptor (P00533 whole entry, the tested form may be a part): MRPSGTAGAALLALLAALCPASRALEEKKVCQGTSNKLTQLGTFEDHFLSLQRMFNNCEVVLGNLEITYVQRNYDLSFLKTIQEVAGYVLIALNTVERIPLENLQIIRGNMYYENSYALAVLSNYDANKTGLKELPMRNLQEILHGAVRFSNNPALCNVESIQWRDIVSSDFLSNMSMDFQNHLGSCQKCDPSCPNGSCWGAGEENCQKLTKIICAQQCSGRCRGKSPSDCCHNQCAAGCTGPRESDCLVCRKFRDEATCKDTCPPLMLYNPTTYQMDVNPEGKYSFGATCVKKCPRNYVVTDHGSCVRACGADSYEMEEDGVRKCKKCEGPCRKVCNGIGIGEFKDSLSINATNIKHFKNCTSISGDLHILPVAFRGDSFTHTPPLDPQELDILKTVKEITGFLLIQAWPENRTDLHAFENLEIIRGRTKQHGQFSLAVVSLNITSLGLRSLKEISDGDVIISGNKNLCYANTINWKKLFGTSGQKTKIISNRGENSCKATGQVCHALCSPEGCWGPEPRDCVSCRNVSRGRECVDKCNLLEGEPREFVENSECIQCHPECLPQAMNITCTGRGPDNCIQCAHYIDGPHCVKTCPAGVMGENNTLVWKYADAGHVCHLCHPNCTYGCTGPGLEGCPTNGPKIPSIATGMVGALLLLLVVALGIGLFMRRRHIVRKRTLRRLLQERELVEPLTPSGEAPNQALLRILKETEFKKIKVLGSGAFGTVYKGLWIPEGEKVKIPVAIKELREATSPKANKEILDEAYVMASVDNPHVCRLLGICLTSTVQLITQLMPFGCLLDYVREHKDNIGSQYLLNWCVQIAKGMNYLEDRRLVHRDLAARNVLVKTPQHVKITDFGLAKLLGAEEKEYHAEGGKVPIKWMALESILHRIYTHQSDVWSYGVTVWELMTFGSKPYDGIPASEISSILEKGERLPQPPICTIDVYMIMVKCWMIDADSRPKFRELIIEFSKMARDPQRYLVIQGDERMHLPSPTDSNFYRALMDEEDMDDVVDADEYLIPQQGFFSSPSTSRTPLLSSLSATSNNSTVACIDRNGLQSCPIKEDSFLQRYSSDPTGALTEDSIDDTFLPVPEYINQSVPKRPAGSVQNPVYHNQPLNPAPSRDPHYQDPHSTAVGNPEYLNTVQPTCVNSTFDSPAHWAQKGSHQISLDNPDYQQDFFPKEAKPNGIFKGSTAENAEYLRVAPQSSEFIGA

For `O=C(Nc1ccccc1)Nc1nnc(-c2ccccc2)o1`, which IC50 [1] is on record?
Its IC50 is 6.87 µM.

And the IC50 (UO-31)?
Its IC50 is 0.0332 µM.

How did the IC50 [1] turn out when `O=C(CSc1nnc(-c2ccncc2)o1)N/N=C/c1ccc(Cl)cc1` was run?
The IC50 was 6.78 µM.

For `O=C(CSc1nnc(-c2ccncc2)o1)N/N=C/c1ccc([N+](=O)[O-])cc1`, which IC50 [1] is on record?
The IC50 was 4.49 µM.

How did the IC50 [1] turn out when `CCO/C=N/c1nnc(-c2ccccc2)o1` was run?
The IC50 was 14.2 µM.

With `Brc1ccc(/C=N/Nc2nnc(-c3ccncc3)o2)cc1` as the compound, how does the IC50 [1] read?
The IC50 was 5.71 µM.

`O=[N+]([O-])c1ccc(/C=N/c2nnc(-c3ccc(Cl)cc3)o2)cc1` was tested. Which IC50 [1] did it give?
Its IC50 is 12 µM.

How did the IC50 [1] turn out when `Clc1ccc(/C=N/Nc2nnc(-c3ccncc3)o2)cc1` was run?
The IC50 was 8.69 µM.

Which IC50 [1] does the source give for `Clc1ccc(-c2nnc(CSc3nnc(-c4ccncc4)o3)o2)cc1` here?
The IC50 was 6.84 µM.

How did the IC50 [1] turn out when `CCO/C=N/c1nnc(-c2ccc(Cl)cc2)o1` was run?
The IC50 was 15.4 µM.

What about the IC50 (UO-31) of the same compound?
The IC50 was 0.0527 µM.

For `O=C(Nc1ccccc1)Nc1nnc(-c2ccc(Cl)cc2)o1`, which IC50 [1] is on record?
Its IC50 is 10.9 µM.

For `N#CCC(=O)Nc1nnc(-c2ccc(Cl)cc2)o1`, which IC50 [1] is on record?
The IC50 was 13.7 µM.

With `Clc1ccc(/C=N/c2nnc(-c3ccc(Cl)cc3)o2)cc1` as the compound, how does the IC50 [1] read?
Its IC50 is 5.39 µM.

What about the IC50 (UO-31) of the same compound?
The IC50 was 0.0296 µM.

How did the IC50 [1] turn out when `O=[N+]([O-])c1ccc(/C=N/c2nnc(-c3ccccc3)o2)cc1` was run?
Its IC50 is 9.81 µM.

How did the IC50 [1] turn out when `Brc1ccc(-c2nnc(CSc3nnc(-c4ccncc4)o3)o2)cc1` was run?
The IC50 was 4.17 µM.

And the IC50 (UO-31)?
The IC50 was 0.0835 µM.

Which results are given for `CCO/C=N/c1nnc(-c2cccnc2)o1`?
IC50 [1]: 12.7 µM; IC50 (UO-31): 0.31 µM

How did the IC50 [1] turn out when `O=C(Nc1ccccc1)Nc1nnc(-c2cccnc2)o1` was run?
The IC50 was 9.37 µM.

What about the IC50 (UO-31) of the same compound?
Its IC50 is 0.00576 µM.

How did the IC50 [1] turn out when `Clc1ccc(-c2nnc(/N=C/c3ccccc3)o2)cc1` was run?
Its IC50 is 7.54 µM.

Which results are given for `O=[N+]([O-])c1ccc(/C=N/Nc2nnc(-c3ccncc3)o2)cc1`?
IC50 [1]: 9.87 µM; IC50 [2]: 0.412 µM; IC50 (UO-31): 0.0086 µM

What does the source list for `Clc1ccc(/C=N/c2nnc(-c3cccnc3)o2)cc1`?
IC50 [1]: 10.5 µM; IC50 [2]: 1.13 µM; IC50 (UO-31): 0.0136 µM

For `C(=N\Nc1nnc(-c2ccncc2)o1)/c1ccccc1`, which IC50 [1] is on record?
The IC50 was 10.6 µM.

With `Clc1ccc(/C=N/c2nnc(-c3ccccc3)o2)cc1` as the compound, how does the IC50 [1] read?
Its IC50 is 11.4 µM.

With `O=[N+]([O-])c1ccc(/C=N/c2nnc(-c3cccnc3)o2)cc1` as the compound, how does the IC50 [1] read?
Its IC50 is 8.29 µM.

With `Oc1ccc(-c2nnc(CSc3nnc(-c4ccncc4)o3)o2)cc1` as the compound, how does the IC50 [1] read?
The IC50 was 7.96 µM.

For `N#CCC(=O)Nc1nnc(-c2cccnc2)o1`, which IC50 [1] is on record?
The IC50 was 13.1 µM.

With `COc1cccc2c1C(=O)c1c(O)c3c(c(O)c1C2=O)C[C@@](O)(C(=O)CO)C[C@@H]3O[C@H]1C[C@H](N)[C@H](O)[C@H](C)O1` [DOXORUBICIN] as the compound, how does the IC50 (UO-31) read?
The IC50 was 0.00745 µM.
